The values below come from ChEMBL document CHEMBL1121844, “Synthesis and preliminary antitumor evaluation of 5-iminodoxorubicin” (1981).

Holding throughout (assay type): functional
For assay [1], the system named is Mus musculus. Description: Compound was evaluated for antitumor activity in mice injected intraperitoneal with leukemia P-388 cells, treated on days 5, 9, and 13th day at 4 mg/kg. The procedure, abridged:
(§1)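 Mice received leukemia P-388 cells intraperitoneally on day 0. The specified dose was then given ip on days 5, 9 and 13. Read-out was % T/C, the survival time of treated mice relative to untreated controls. A T/C of 120% or more was defined as active.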

Assay [2] concerns L1210. Description: Dose required to inhibit the DNA synthesis in leukemia L1210 cells. To be noted: Mus musculus, read-out: ED50 (the source's name).
Assay [3] concerns L1210. Put plainly: Dose required to inhibit the RNA synthesis in leukemia L1210 cells. To be noted: Mus musculus, read-out: ED50 (the source's name).
The species entered for a further assay is Rattus norvegicus. Put plainly: Compound was evaluated for augmentation of rat liver microsomal oxygen consumption relative to doxorubicin.
The subject of assay [4] is Mus musculus. Put plainly: Compound was evaluated for antitumor activity in mice injected intraperitoneal with leukemia P-388 cells, treated on days 5, 9, and 13 th day at 16 mg/kg. The procedure, abridged: as §1
For assay [5], the system named is Mus musculus. Description: Compound was evaluated for antitumor activity in mice injected intraperitoneal with leukemia P-388 cells, treated on days 5, 9, and 13th day at 2 mg/kg. The procedure, abridged: as §1
The test system of assay [6] is Mus musculus. Put plainly: Compound was evaluated for antitumor activity in mice injected intraperitoneal with leukemia P-388 cells, treated on days 5, 9, and 13th day at 8 mg/kg. An outline of the steps: as §1
Assay [7] relates to Mus musculus. Put plainly: Compound was evaluated for antitumor activity in mice injected intraperitoneal with leukemia P-388 cells, treated on days 5, 9, and 13th day at 12.5 mg/kg. An outline of the steps: as §1
The subject of assay [8] is Mus musculus. Put plainly: Compound was evaluated for antitumor activity in mice injected intraperitoneal with leukemia P-388 cells, treated on days 5, 9, and 13 th day at 50 mg/kg. The procedure, abridged:
as §1

For the next assay, the system named is Nucleic Acid. Description: Thermal denaturation for stabilization of helical DNA by the compound.
For assay [9], the system named is Mus musculus. Description: Compound was evaluated for antitumor activity in mice injected intraperitoneal with leukemia P-388 cells, treated on days 5, 9, and 13th day at 6.25 mg/kg. The procedure, abridged:
as §1

The test system of assay [10] is Mus musculus. Description: Compound was evaluated for antitumor activity in mice injected intraperitoneal with leukemia P-388 cells, treated on days 5, 9, and 13th day at 25 mg/kg. An outline of the steps: as §1
The test system of assay [11] is Mus musculus. Put plainly: Compound was evaluated for antitumor activity in mice injected intraperitoneal with leukemia P-388 cells, treated on days 5, 9, and 13 th day at 2 mg/kg. An outline of the steps: as §1
For assay [12], the system named is Mus musculus. Description: Compound was evaluated for antitumor activity in mice injected intraperitoneal with leukemia P-388 cells, treated on days 5, 9, and 13 th day at 4 mg/kg. The procedure, abridged: as §1
Assay [13] deals with Mus musculus. Description: Compound was evaluated for antitumor activity in mice injected intraperitoneal with leukemia P-388 cells, treated on days 5, 9, and 13 th day at 1 mg/kg. The procedure, abridged:
as §1

Assay [14] has as its system Mus musculus. Description: Compound was evaluated for antitumor activity in mice injected intraperitoneal with leukemia P-388 cells, treated on days 5, 9, and 13 th day at 8 mg/kg. The procedure, abridged:
as §1

The test system of assay [15] is Mus musculus. Put plainly: Compound was evaluated for antitumor activity in mice injected intraperitoneal with leukemia P-388 cells, treated on days 5, 9, and 13th day at 9 mg/kg. An outline of the steps:
as §1

Assay [16] relates to Mus musculus. Put plainly: Compound was evaluated for antitumor activity in mice injected intraperitoneal with leukemia P-388 cells, treated on days 5, 9, and 13th day at 12 mg/kg. The procedure, abridged:
as §1

The subject of assay [17] is Mus musculus. Description: Compound was evaluated for antitumor activity in mice injected intraperitoneal with leukemia P-388 cells, treated on days 5, 9, and 13th day at 6 mg/kg. The procedure, abridged:
as §1

Assay [18] deals with Mus musculus. Put plainly: Compound was evaluated for antitumor activity in mice injected intraperitoneal with leukemia P-388 cells, treated on days 5, 9, and 13th day at 1.94 mg/kg. An outline of the steps:
as §1

Assay [19] concerns Mus musculus. Description: Compound was evaluated for antitumor activity in mice injected intraperitoneal with leukemia P-388 cells, treated on days 5, 9, and 13th day at 5.4 mg/kg. An outline of the steps:
as §1

In assay [20] the test system is Mus musculus. Description: Compound was evaluated for antitumor activity in mice injected intraperitoneal with leukemia P-388 cells, treated on days 5, 9, and 13th day at 1.5 mg/kg. The procedure, abridged:
as §1

Assay [21] relates to Mus musculus. Put plainly: Compound was evaluated for antitumor activity in mice injected intraperitoneal with leukemia P-388 cells, treated on days 5, 9, and 13th day at 16 mg/kg. An outline of the steps: as §1
In assay [22] the test system is Mus musculus. Put plainly: Compound was evaluated for antitumor activity in mice injected intraperitoneal with leukemia P-388 cells, treated on days 5, 9, and 13th day at 3.46 mg/kg. An outline of the steps:
as §1

For assay [23], the system named is Mus musculus. Put plainly: Compound was evaluated for antitumor activity in mice injected intraperitoneal with leukemia P-388 cells, treated on days 5, 9, and 13th day at 3 mg/kg. The procedure, abridged: as §1
Assay [24] has as its system Mus musculus. Put plainly: Compound was evaluated for antitumor activity in mice injected intraperitoneal with leukemia P-388 cells, treated on days 5, 9, and 13th day at 3.24 mg/kg. The procedure, abridged: as §1
Assay [25] relates to Mus musculus. Description: Compound was evaluated for antitumor activity in mice injected intraperitoneal with leukemia P-388 cells, treated on days 5, 9, and 13 th day at 24 mg/kg. The procedure, abridged:
as §1

The test system of assay [26] is Mus musculus. Description: Compound was evaluated for antitumor activity in mice injected intraperitoneal with leukemia P-388 cells, treated on days 5, 9, and 13th day at 9.6 mg/kg. An outline of the steps:
as §1

The test system of assay [27] is Mus musculus. Description: Compound was evaluated for antitumor activity in mice injected intraperitoneal with leukemia P-388 cells, treated on days 5, 9, and 13th day at 5.76 mg/kg. An outline of the steps:
as §1

Consider `COc1cccc2c1C(=O)c1c(O)c3c(c(O)c1C2=O)C[C@@](O)(C(C)=O)C[C@@H]3O[C@H]1C[C@H](N)[C@H](O)[C@H](C)O1.Cl` [DAUNORUBICIN HYDROCHLORIDE], for which the T/C – broadly, the ratio of treated to control – with Mus musculus [1] was found to be 126%; with Mus musculus [4], 123%; in the assay with Mus musculus [5], 123%; with Mus musculus [6] it was 129%. The EC50 worked out at 1 µM with L1210 [2] and 0.3 µM in the assay with L1210 [3]. In addition, in the assay filed under Rattus norvegicus, the Augmentation is 109%.

Take `COc1cccc2c1C(=N)c1c(O)c3c(c(O)c1C2=O)C[C@@](O)(C(=O)CO)C[C@@H]3OC1CC(N)C(O)C(C)O1.Cl` (stereo partly specified): the T/C in the assay with Mus musculus [7] was determined as 132%; with Mus musculus [8], 173%; in the assay on Mus musculus [9] it was 122%; in the assay with Mus musculus [10] it was 155%. For the same molecule, the EC50 in the assay with L1210 [2] is 2 µM; in the assay on L1210 [3] it was 2.1 µM. For the same molecule, the ΔTm – broadly, the change in melting temperature against a reference sample – with Nucleic Acid amounted to 6.9 °C. In the assay listed under Rattus norvegicus, this molecule returned an Augmentation of 7.5%.

On to `COc1cccc2c1C(=O)c1c(O)c3c(c(O)c1C2=O)C[C@@](O)(C(=O)CO)C[C@@H]3O[C@H]1C[C@H](N)[C@H](O)[C@H](C)O1.Cl` [DOXORUBICIN HYDROCHLORIDE], for which the T/C is recorded as 130% with Mus musculus [11]; 144% with Mus musculus [12]; 123% in the assay with Mus musculus [13]; 125% with Mus musculus [4]; 162% with Mus musculus [14]. The EC50 in the assay with L1210 [2] amounted to 1.5 µM; in the assay on L1210 [3] it was 0.7 µM. Also, the ΔTm in the assay on Nucleic Acid was 13.4 °C. The molecule also returned an Augmentation in the assay listed under Rattus norvegicus of 100%.

Take `COc1cccc2c1C(=N)c1c(O)c3c(c(O)c1C2=O)C[C@@](O)(C(C)=O)C[C@@H]3OC1CC(N)C(O)C(C)O1.Cl` (stereo partly specified): the T/C was 157% in the assay with Mus musculus [15]; 116% in the assay on Mus musculus [16]; 124% in the assay with Mus musculus [17]; 137% with Mus musculus [18]; 161% in the assay on Mus musculus [19]; 126% in the assay on Mus musculus [20]. Besides, the T/C with Mus musculus [21] came to 140%; in the assay with Mus musculus [22], 177%; with Mus musculus [23] it was 130%; with Mus musculus [24] it was 150%; in the assay on Mus musculus [25], 126%; in the assay with Mus musculus [26] it was 180%. The T/C in the assay with Mus musculus [27] is 186%. Besides, the EC50 in the assay on L1210 [2] came to 1.6 µM; with L1210 [3], 1.3 µM. Also, the ΔTm with Nucleic Acid came out at 6.2 °C. In the assay listed under Rattus norvegicus, this molecule yielded an Augmentation of 8.2%.
